Reference: article PMC12435242 (Proceedings of the National Academy of Sciences of the …, 2025)

Experiments:
all SV2 members (SV2s) = details: cited from earlier work
SV2A [1] = target: SV2A (Homo sapiens, UniProt Q7L0J3); experiment: 3H-UCB-J binding with or without UCB1244283; details: Kd of 3H-UCB-J binding to SV2A
SV2A-F188A = SV2A-F188A (Homo sapiens, UniProt Q7L0J3, F188A); experiment: 3H-LEV filter binding, concentration-response of UCB1244283
How it was run: (§1)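 Human SV2AΔ64 (C-terminal mVenus/TwinStrep/His10), wild-type or point mutant, PEI-transfected into suspension tsA201 cells. Membranes harvested 48–60 h later and loaded at equal SV2A by FSEC. Incubated 45 min on ice with 3.3 µM 3H-LEV and test compound 1 nM–30 µM; nonspecific binding defined with 1 mM PSL. PEI-soaked glass-fibre filtration, scintillation counting. EC50 by three-parameter log(agonist) fit; triplicate; mean ± SEM.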

sound-sensitive mice = details: cited from earlier work
SV2A A308S mutant = SV2A A308S mutant (Homo sapiens, UniProt Q7L0J3, A308S); experiment: 3H-LEV filter binding, concentration-response of UCB1244283; details: 3H-LEV 3.3 µM
How it was run: (§2)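 Membranes came from tsA201 cells transfected with PEI and harvested at 48–60 h. Cells expressed human SV2A mutants lacking residues 1–64, tagged C-terminally with mVenus/TwinStrep/His10. Equal protein per FSEC was used. Incubation was 45 min on ice with 3H-LEV 3.3 µM plus test compound, 1 nM–30 µM final. Nonspecific binding was set with 1 mM unlabeled PSL. Filtration used 1% PEI-soaked glass-fibre filters, with an ice-cold TBS150 wash, then scintillation counting. Assays were run in triplicate and fitted to a three-parameter log(agonist)–response curve.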

SV2A [2] = details: cited from earlier work
SV2A-D670A = SV2A-D670A (Homo sapiens, UniProt Q7L0J3, D670A); experiment: 3H-LEV binding with or without UCB1244283, primary site mutant
PSL-bound SV2A complex = details: cited from earlier work
SV2A-F184A = SV2A-F184A (Homo sapiens, UniProt Q7L0J3, F184A); experiment: 3H-LEV filter binding, concentration-response of UCB1244283
How it was run: as §1

SV2A-W300A = SV2A-W300A (Homo sapiens, UniProt Q7L0J3, W300A); experiment: 3H-LEV binding with or without UCB1244283, primary site mutant
SV2A L655Q mutant = SV2A L655Q mutant (Homo sapiens, UniProt Q7L0J3, L655Q); experiment: 3H-LEV filter binding, concentration-response of UCB1244283; details: 3H-LEV 3.3 µM
How it was run: as §2

[3] = system: SV2A in human brain membranes; details: cited from earlier work
SV2A G659N mutant = SV2A G659N mutant (Homo sapiens, UniProt Q7L0J3, G659N); experiment: 3H-LEV filter binding, concentration-response of UCB1244283; details: 3H-LEV 3.3 µM
How it was run: as §2

SV2A T465A mutant = SV2A T465A mutant (Homo sapiens, UniProt Q7L0J3, T465A); experiment: as above; details: 3H-LEV 3.3 µM
How it was run: as §2

[4] = target: wild-type SV2A (SV2AΔ64-mVenus) (Homo sapiens, UniProt Q7L0J3); experiment: 3H-LEV filter binding, concentration-response of UCB1244283
How it was run: as §1

SV2A-G659C = SV2A-G659C (Homo sapiens, UniProt Q7L0J3, G659C); experiment: 3H-LEV filter binding, concentration-response of UCB1244283
[5] = system: SV2A compared to SV2B and SV2C; details: cited from earlier work
[6] = by slowing the rate of dissociation

SV2A-F188A, sequence (Q7L0J3 65-742 F188A limits assumed): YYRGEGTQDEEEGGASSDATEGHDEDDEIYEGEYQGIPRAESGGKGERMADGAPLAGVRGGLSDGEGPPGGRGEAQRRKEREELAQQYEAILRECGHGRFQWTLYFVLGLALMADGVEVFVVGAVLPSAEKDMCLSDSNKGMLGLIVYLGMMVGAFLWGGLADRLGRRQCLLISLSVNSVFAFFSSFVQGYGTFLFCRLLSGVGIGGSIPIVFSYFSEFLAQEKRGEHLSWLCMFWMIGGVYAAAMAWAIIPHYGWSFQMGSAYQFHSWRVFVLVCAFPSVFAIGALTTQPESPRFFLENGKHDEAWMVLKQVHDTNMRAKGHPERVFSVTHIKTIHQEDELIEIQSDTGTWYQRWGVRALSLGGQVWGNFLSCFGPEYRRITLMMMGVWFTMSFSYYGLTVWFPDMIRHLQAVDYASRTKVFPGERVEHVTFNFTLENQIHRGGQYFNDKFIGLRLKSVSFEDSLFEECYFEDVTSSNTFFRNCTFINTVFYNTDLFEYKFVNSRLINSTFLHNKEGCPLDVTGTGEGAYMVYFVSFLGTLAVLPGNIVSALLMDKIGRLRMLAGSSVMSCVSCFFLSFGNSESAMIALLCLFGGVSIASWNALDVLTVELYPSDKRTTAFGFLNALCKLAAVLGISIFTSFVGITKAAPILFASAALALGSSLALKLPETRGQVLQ
SV2A (Homo sapiens, UniProt Q7L0J3), sequence (Q7L0J3 65-742 limits assumed): as the sequence (Q7L0J3 65-742 F188A limits assumed) above, with A124F counted along it
wild-type SV2A (SV2AΔ64-mVenus), sequence (Q7L0J3 65-742 limits assumed, stated change not applied): as the sequence (Q7L0J3 65-742 F188A limits assumed) above, with A124F counted along it
SV2A-F184A, sequence (Q7L0J3 65-742 F184A limits assumed): as the sequence (Q7L0J3 65-742 F188A limits assumed) above, with F120A, A124F counted along it
SV2A-G659C, sequence (Q7L0J3 65-742 G659C limits assumed): as the sequence (Q7L0J3 65-742 F188A limits assumed) above, with A124F, G595C counted along it
SV2A-W300A, sequence (Q7L0J3 65-742 W300A limits assumed): as the sequence (Q7L0J3 65-742 F188A limits assumed) above, with A124F, W236A counted along it
SV2A-D670A, sequence (Q7L0J3 65-742 D670A limits assumed): as the sequence (Q7L0J3 65-742 F188A limits assumed) above, with A124F, D606A counted along it
SV2A L655Q mutant, sequence (Q7L0J3 65-742 L655Q limits assumed): as the sequence (Q7L0J3 65-742 F188A limits assumed) above, with A124F, L591Q counted along it
SV2A G659N mutant, sequence (Q7L0J3 65-742 G659N limits assumed): as the sequence (Q7L0J3 65-742 F188A limits assumed) above, with A124F, G595N counted along it
SV2A T465A mutant, sequence (Q7L0J3 65-742 T465A limits assumed): as the sequence (Q7L0J3 65-742 F188A limits assumed) above, with A124F, T401A counted along it
SV2A A308S mutant, sequence (Q7L0J3 65-742 A308S limits assumed): as the sequence (Q7L0J3 65-742 F188A limits assumed) above, with A124F, A244S counted along it

COCc1nn2c(CN3CC(CC(F)(F)Cl)CC3=O)c(C(F)(F)F)nc2s1 (single isomer, unassigned) [PSL]
affinity for all SV2 members (all SV2 members (SV2s)): nanomolar affinity

Cc1cnccc1CN1C[C@@H](c2cc(F)c(F)c(F)c2)CC1=O [UCB-J, (4R)-1-((3-Methyl-4-pyridinyl)methyl)-4-(3,4,5-trifluorophenyl)-2-pyrrolidinone]
Kd (SV2A [1]; in the absence of UCB1244283): 5.3 ± 0.8 nM | Kd (SV2A [1]; in the presence of saturating UCB1244283): 6 ± 1 nM

COc1ccccc1NC(=O)CC(C)Cc1cc(C)cc(C)c1 (centres unmarked) [UCB1244283, 4-(3,5-dimethylphenyl)-N-(2-methoxyphenyl)-3-methylbutanamide]
EC50 (SV2A-F188A): 70 ± 10 nM | enhancement of EC50 for UCB1244283 compared to wild-type (SV2A-F188A; F188A mutant): ~9 fold | protection against seizures (sound-sensitive mice): protection against both tonic and clonic seizures | change in LEV binding on addition of UCB1244283 (SV2A A308S mutant): do not show a significant change in LEV binding | increase in binding affinity for BRV on incubation of UCB1244283 with SV2A (SV2A [2]; [6]): 10 fold | increase in binding affinity for LEV on incubation of UCB1244283 with SV2A (SV2A [2]; [6]): 2.5 fold | increase in maximum binding capacity (Bmax) for BRV (SV2A [2]; with UCB1244283): 1.4 fold | increase in maximum binding capacity (Bmax) for LEV (SV2A [2]; with UCB1244283): twofold | effect on maximum specific binding (Bmax) of 3H-LEV (SV2A-D670A; UCB1244283 30 µM, 3H-LEV 3.3 µM, SV2A-D670A): does not enhance | binding to the PSL-bound SV2A complex (PSL-bound SV2A complex): does not bind | EC50 (SV2A-F184A): 200 ± 40 nM | enhancement of EC50 for UCB1244283 compared to wild-type (SV2A-F184A; F184A mutant): ~ 3 fold | effect on maximum specific binding (Bmax) of 3H-LEV (SV2A-W300A; UCB1244283 30 µM, 3H-LEV 3.3 µM, SV2A-W300A): does not enhance | change in LEV binding on addition of UCB1244283 (SV2A L655Q mutant): do not show a significant change in LEV binding | effect of UCB1244283 on BRV binding [3]: increases both the Bmax and binding affinity | effect of UCB1244283 on LEV binding [3]: only increases the Bmax | change in LEV binding on addition of UCB1244283 (SV2A G659N mutant): do not show a significant change in LEV binding | change in LEV binding on addition of UCB1244283 (SV2A T465A mutant): do not show a significant change in LEV binding | EC50 [4]: 700 ± 300 nM | increase in specific counts of 3H-LEV binding ([4]; saturating 3H-LEV (~4 µM), with vs without UCB1244283 30 µM): ~ 2 fold | EC50 (SV2A-G659C): 1000 ± 800 nM | reduction in Bmax of 3H-LEV binding compared to wild-type (SV2A-G659C; G659C mutant, with UCB1244283): ~ 4 fold

CC[C@@H](C(N)=O)N1CCCC1=O [LEV, 2S-(2-oxo-1-pyrrolidinyl)butanamide]
LEV binding to mutant (SV2A-D670A; D670A, with or without UCB1244283): unable to measure any significant LEV binding | higher affinity for SV2A compared to SV2B and SV2C [5]: at least 100 fold | LEV binding to mutant (SV2A-W300A; W300A, with or without UCB1244283): unable to measure any significant LEV binding

CCC[C@@H]1CC(=O)N([C@@H](CC)C(N)=O)C1 [BRV, (2S)-2-((4R)-2-oxo-4-propylpyrrolidin-1-yl)butanamide]
higher affinity for SV2A compared to SV2B and SV2C [5]: at least 100 fold
